One block for each molecule: values may come before it. The source made the active and inactive calls.
How the values were obtained:
[1] = molecular target: T1, P2Y purinoceptor 14 (Homo sapiens) (UniProt Q15391); assay: (§1) Displacement of fluorescent tracer 4-(4-(1-(4-(1-(6-(3-carboxylato-4-(3-iminio-3H-xanthen-9-yl)benzamido)hexyl)-4,5-dihydro-1H-pyrrol-3-yl)butyl)piperidin-1-ium-4-yl)phenyl)-7-(4-(trifluoromethyl)phenyl)-2-naphthoate from human P2Y14R stably expressed in CHO cells upto 100 uM by flow cytometry; assay type: cell-based
T1 sequence (whole entry): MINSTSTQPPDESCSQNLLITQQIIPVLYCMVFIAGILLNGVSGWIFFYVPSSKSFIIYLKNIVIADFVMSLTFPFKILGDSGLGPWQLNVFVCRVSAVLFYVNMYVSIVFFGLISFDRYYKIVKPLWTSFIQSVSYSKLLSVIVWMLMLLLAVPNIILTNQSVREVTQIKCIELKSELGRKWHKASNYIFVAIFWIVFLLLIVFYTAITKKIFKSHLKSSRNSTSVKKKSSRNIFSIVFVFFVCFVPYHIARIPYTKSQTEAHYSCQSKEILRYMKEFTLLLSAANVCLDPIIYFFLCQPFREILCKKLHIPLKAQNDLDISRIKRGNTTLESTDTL

P2Y purinoceptor 14 [2] = molecular target: T2, P2Y purinoceptor 14 (Homo sapiens, UniProt Q15391); assay: as §1, with “assessed as inhibition constant” for “upto 100 uM”; assay type: cell-based
T2 sequence (Q15391 whole entry): T1 sequence (whole entry)
Procedure, shortened: (§2)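 Whole-cell competitive binding: CHO cells expressing hP2Y14R (or HEK-293 cells expressing mP2Y14R) incubated with AlexaFluor488-labelled antagonist tracer at 20 nM.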

[3] = Lipophilicity, log D of compound at pH 7.4 incubated for 20 hrs by HPLC analysis; assay type: physicochemical; settings: buffer
P2Y purinoceptor 14 [4] = molecular target: T3, P2Y purinoceptor 14 (Mus musculus, UniProt Q9ESG6); assay: Displacement of fluorescent tracer 4-(4-(1-(4-(1-(6-(3-carboxylato-4-(3-iminio-3H-xanthen-9-yl)benzamido)hexyl)-4,5-dihydro-1H-pyrrol-3-yl)butyl)piperidin-1-ium-4-yl)phenyl)-7-(4-(trifluoromethyl)phenyl)-2-naphthoate from mouse P2Y14R stably expressed in human HEK293 cells by flow cytometry; assay type: cell-based
T3 sequence (Q9ESG6 whole entry): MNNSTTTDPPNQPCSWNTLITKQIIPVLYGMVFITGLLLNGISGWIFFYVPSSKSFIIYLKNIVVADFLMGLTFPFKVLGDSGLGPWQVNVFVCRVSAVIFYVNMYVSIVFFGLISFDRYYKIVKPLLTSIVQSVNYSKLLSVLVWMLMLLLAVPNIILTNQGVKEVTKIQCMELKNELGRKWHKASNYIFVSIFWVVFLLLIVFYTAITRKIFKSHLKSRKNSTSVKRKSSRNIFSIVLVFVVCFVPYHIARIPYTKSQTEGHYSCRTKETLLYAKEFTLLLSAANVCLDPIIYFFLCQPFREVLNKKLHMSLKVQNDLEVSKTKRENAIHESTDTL
Procedure, shortened: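 Whole-cell competitive binding: CHO cells expressing hP2Y14R (or HEK-293 cells expressing mP2Y14R) incubated with AlexaFluor488-labelled antagonist tracer at 20 nM. […] Ki derived by dividing IC50 by 1.72.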

[5] = Selectivity ratio, ratio of IC50 for displacement of fluorescent tracer 4-(4-(1-(4-(1-(6-(3-carboxylato-4-(3-iminio-3H-xanthen-9-yl)benzamido)hexyl)-4,5-dihydro-1H-pyrrol-3-yl)butyl)piperidin-1-ium-4-yl)phenyl)-7-(4-(trifluoromethyl)phenyl)-2-naphthoate from mouse P2Y14R stably expressed in human HEK293 cells to IC50 for displacement of fluorescent tracer 4-(4-(1-(4-(1-(6-(3-carboxylato-4-(3-iminio-3H-xanthen-9-yl)benzamido)hexyl)-4,5-dihydro-1H-pyrrol-3-yl)butyl)piperidin-1-ium-4-yl)phenyl)-7-(4-(trifluoromethyl)phenyl)-2-naphthoate from human P2Y14R stably expressed in CHO cells; assay type: cell-based
[6] = molecular target: Sigma non-opioid intracellular receptor 1 (Homo sapiens, UniProt Q99720); assay: Displacement of [3H]-Pentazocine from human sigma 1 receptor assessed as inhibition constant by radioligand displacement assay
[7] = molecular target: Sigma intracellular receptor 2 (Homo sapiens, UniProt Q5BJF2); assay: Displacement of [3H]-DTG from human sigma 2 receptor assessed as inhibition constant by radioligand displacement assay
[8] = molecular target: 5-hydroxytryptamine receptor 1B (Homo sapiens, UniProt P28222); assay: Displacement of [3H]-5-CT from human 5-HT1B receptor assessed as inhibition constant by radioligand displacement assay
Histamine H1 receptor = Histamine H1 receptor (Homo sapiens, UniProt P35367); assay: Displacement of [3H]-Pyrilamine from human histamine H1 receptor assessed as inhibition constant by radioligand displacement assay
[9] = molecular target: Beta-3 adrenergic receptor (Homo sapiens, UniProt P13945); assay: Displacement of [125I]-Pindolol from human adrenergic beta3 receptor assessed as inhibition constant by radioligand displacement assay
Mus musculus [10] = assay: Antiallodynic activity in CCI surgery neuropathic pain Hsd:ICR mouse model assessed as reversal of mechano-allodynia by measuring paw withdrawal threshold at 10 micromol/kg,po and measured upto 6 hrs by von frey test; assay type: functional, organism-based; settings: dose 10.0 µmol/kg
Procedure, shortened: (§3)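 CCI neuropathic pain in adult male CD-1 mice. Single oral gavage dose of 10 μmol/kg on day 7 post-surgery. Vehicle 5% DMSO + 10% (Kolliphor HS 15:DMSO 5:95) in 0.5% methylcellulose, 0.2 mL. Von Frey paw withdrawal threshold on both hindpaws. Mean ± SD; two-way ANOVA with Dunnett's test.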

Mus musculus [11] = assay: Antiallodynic activity in CCI surgery neuropathic pain Hsd:ICR mouse model assessed as reversal of mechano-allodynia by measuring paw withdrawal threshold at 10 micromol/kg,ip and measured upto 5 days by von frey test; assay type: functional, organism-based; settings: dose 10.0 µmol/kg, time <= 5.0 day
Procedure, shortened: (§4)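 CCI neuropathic pain in adult male Hsd:ICR (CD-1) mice (20–30 g). Single i.p. injection on day 7 after sciatic nerve constriction, at peak pain. Vehicle 10% (Kolliphor HS 15:DMSO 5:95) in saline, 0.2 mL. Paw withdrawal threshold by von Frey filaments on ipsilateral and contralateral hindpaws. Mean ± SD; two-way ANOVA with Dunnett's test versus day 0 and day 7.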

[12] = Antagonist activity at chimpanzee P2Y14R stably expressed in human HEK cells assessed as inhibition of UDP-glucose induced Ca2+ signaling incubated for 20 mins by FLIPR analysis; assay type: cell-based; settings: Pan troglodytes, HEK293, 20 min
P2Y purinoceptor 14 [13] = molecular target: T2, P2Y purinoceptor 14; assay: Displacement of fluorescent tracer 4-(4-(1-(4-(1-(6-(3-carboxylato-4-(3-iminio-3H-xanthen-9-yl)benzamido)hexyl)-4,5-dihydro-1H-pyrrol-3-yl)butyl)piperidin-1-ium-4-yl)phenyl)-7-(4-(trifluoromethyl)phenyl)-2-naphthoate from human P2Y14R stably expressed in CHO cells by flow cytometry; assay type: cell-based; procedure, shortened: as §2
[14] = molecular target: T1, P2Y purinoceptor 14 (Homo sapiens); assay: Binding affinity to human P2Y14R stably expressed in CHO cells at 2 to 20000 nM by flow cytometry; assay type: cell-based; settings: dose 2-20000 nM
Procedure, shortened: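 Whole CHO cells expressing hP2Y14R. Binding of an AlexaFluor-free JaneliaFluor 646 tracer conjugate was tested at final concentrations of 2, 100, 500 and 20,000 nM, under conditions similar to the AlexaFluor488 tracer assay (20 nM). Specific binding was read by flow cytometry.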

[15] = Stability in mouse plasma assessed as half life at 1 uM and measured at 120 mins by LC-MS/MS analysis; assay type: ADME, cell-free
[16] = Stability in human plasma assessed as half life at 1 uM and measured at 120 mins by LC-MS/MS analysis; assay type: ADME, cell-free
Mus musculus [17] = assay: Antiallodynic activity in CCI surgery neuropathic pain Hsd:ICR mouse model assessed as reversal of mechano-allodynia by measuring paw withdrawal threshold at 10 micromol/kg,po and measured at 1 hrs by von frey test; assay type: functional, organism-based; settings: dose 10.0 µmol/kg; procedure, shortened: as §3
[18] = molecular target: T4, Muscarinic acetylcholine receptor M5 (Homo sapiens, UniProt P08912); assay: Displacement of […] from human muscarinic M5 receptor assessed as inhibition constant by radioligand displacement assay
T4 sequence (P08912 whole entry): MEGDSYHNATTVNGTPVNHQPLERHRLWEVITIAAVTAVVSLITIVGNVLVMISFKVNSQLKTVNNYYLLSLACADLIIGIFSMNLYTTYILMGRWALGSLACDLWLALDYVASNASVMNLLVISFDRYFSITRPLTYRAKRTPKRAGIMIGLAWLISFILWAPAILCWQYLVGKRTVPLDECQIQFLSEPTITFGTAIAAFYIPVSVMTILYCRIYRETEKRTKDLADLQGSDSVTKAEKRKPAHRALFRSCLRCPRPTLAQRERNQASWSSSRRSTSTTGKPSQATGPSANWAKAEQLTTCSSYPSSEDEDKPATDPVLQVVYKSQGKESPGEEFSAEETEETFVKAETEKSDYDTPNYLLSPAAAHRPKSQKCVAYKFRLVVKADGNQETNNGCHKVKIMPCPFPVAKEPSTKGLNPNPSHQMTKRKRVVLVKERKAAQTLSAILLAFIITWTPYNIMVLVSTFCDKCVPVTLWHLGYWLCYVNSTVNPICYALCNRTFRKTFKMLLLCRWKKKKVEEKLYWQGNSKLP

[19] = molecular target: T5, Alpha-1B adrenergic receptor (Homo sapiens, UniProt P35368); assay: Displacement of [3H]-Prazosin from human adrenergic alpha1B receptor assessed as inhibition constant by radioligand displacement assay
T5 sequence (P35368 whole entry): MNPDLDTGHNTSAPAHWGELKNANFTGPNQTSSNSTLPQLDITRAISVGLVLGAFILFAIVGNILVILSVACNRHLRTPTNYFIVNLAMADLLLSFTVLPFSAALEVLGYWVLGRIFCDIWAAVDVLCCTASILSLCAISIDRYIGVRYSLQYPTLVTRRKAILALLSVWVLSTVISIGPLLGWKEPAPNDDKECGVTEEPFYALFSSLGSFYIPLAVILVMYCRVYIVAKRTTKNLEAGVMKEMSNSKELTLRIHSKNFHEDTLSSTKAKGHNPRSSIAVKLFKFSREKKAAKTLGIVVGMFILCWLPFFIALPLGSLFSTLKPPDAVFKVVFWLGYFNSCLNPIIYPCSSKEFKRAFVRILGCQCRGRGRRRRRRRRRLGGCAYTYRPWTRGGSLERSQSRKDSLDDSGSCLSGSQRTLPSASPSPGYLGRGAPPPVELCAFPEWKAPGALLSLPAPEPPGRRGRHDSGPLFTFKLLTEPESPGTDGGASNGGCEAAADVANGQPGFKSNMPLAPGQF

[20] = molecular target: T6, Alpha-2A adrenergic receptor (Homo sapiens, UniProt P08913); assay: Displacement of [3H]-Rauwolscine from human adrenergic alpha2A receptor assessed as inhibition constant by radioligand displacement assay
T6 sequence (P08913 whole entry): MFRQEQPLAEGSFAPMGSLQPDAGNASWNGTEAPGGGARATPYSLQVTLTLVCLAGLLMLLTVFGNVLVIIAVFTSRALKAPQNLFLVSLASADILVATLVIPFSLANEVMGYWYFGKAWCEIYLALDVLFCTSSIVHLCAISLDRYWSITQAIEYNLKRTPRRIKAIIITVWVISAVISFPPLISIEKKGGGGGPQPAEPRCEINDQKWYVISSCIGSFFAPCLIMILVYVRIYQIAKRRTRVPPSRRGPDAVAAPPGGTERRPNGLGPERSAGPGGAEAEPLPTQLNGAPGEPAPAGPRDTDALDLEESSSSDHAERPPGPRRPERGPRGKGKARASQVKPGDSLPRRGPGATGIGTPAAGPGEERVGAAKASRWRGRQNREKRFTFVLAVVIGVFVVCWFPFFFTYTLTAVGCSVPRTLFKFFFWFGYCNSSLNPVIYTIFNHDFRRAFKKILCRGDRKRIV

Mus musculus [21] = assay: Antiallodynic activity in CCI surgery neuropathic pain Hsd:ICR mouse model assessed as reversal of mechano-allodynia by measuring paw withdrawal threshold at 10 micromol/kg,ip and measured at 3 hrs by von frey test; assay type: functional, organism-based; settings: dose 10.0 µmol/kg; procedure, shortened: as §4

Sequence of 5-hydroxytryptamine receptor 1B (P28222 whole entry): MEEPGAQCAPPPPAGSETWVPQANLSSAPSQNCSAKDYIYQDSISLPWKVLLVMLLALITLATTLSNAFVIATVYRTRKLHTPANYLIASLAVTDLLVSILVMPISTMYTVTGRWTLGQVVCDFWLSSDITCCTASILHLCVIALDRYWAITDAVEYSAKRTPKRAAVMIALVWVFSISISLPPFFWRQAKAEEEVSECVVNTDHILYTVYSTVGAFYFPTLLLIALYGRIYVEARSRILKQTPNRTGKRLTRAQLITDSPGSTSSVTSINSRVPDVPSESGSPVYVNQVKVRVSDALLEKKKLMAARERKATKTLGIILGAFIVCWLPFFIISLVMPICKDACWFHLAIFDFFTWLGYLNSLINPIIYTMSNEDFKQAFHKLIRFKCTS
Sequence of Histamine H1 receptor (P35367 whole entry): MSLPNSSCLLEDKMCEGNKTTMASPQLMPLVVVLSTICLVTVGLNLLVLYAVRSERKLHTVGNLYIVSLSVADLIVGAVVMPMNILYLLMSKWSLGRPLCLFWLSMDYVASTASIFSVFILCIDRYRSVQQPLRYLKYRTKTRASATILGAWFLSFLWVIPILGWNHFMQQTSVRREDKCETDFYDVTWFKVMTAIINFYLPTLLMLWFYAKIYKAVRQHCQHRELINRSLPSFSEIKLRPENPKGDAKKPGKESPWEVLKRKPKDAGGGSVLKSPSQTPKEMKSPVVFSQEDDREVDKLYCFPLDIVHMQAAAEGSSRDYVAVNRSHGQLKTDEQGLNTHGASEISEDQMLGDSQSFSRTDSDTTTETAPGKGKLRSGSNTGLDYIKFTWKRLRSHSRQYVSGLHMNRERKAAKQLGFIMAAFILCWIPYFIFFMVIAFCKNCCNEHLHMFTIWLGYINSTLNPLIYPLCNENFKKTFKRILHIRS
Sequence of Sigma intracellular receptor 2 (Q5BJF2 whole entry): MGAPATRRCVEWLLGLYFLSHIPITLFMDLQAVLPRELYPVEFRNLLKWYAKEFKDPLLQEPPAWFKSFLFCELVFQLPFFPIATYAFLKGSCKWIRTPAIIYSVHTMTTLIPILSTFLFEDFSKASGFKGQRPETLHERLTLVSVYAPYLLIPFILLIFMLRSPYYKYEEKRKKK
Sequence of Beta-3 adrenergic receptor (P13945 whole entry): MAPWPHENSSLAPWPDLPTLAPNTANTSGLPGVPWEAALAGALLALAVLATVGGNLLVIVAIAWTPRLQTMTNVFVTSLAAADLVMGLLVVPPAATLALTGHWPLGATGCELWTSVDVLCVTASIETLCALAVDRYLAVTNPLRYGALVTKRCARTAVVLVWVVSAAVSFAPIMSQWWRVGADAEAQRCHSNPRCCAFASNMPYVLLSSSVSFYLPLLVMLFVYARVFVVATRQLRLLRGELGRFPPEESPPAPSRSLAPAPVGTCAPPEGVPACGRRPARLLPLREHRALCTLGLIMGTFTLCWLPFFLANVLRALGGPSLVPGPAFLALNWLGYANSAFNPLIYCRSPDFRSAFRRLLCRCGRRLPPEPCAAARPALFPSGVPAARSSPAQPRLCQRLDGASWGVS
Sequence of Sigma non-opioid intracellular receptor 1 (Q99720 whole entry): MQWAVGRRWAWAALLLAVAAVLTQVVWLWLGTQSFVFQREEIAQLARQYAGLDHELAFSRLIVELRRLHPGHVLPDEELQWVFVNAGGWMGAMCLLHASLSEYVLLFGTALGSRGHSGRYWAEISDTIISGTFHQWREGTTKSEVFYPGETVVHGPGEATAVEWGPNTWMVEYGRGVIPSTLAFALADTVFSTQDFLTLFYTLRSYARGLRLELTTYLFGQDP

Activity [1]: inactive
SMILES: O=C(Cc1ccc(C(F)(F)F)cc1)Nc1cccc(-c2nc3cc(Cl)ccc3o2)c1

SMILES: O=C(O)c1cc(-c2ccc(C3CCCNCC3)cc2)c2ccc(-c3ccc(C(F)(F)F)cc3)cc2c1 (racemic)
Ki (P2Y purinoceptor 14 [2]): 5.57 nM
logD at 20 h [3]: 2.1
IC50 (P2Y purinoceptor 14 [4]): 25.7 nM
Ratio IC50 [5]: 2.68
Ki [6]: 890 nM
Ki [7]: 2800 nM
Ki [8]: 4.5 µM
Ki (Histamine H1 receptor): 2.8 µM
Ki [9]: 6.6 µM
Activity (Mus musculus [10]): Active
Activity (Mus musculus [11]): Active

IC50 [12]: 6.3 nM
SMILES: O=C(O)c1cc(-c2ccc(C3(O)CCNCC3)cc2)c2ccc(-c3ccc(C(F)(F)F)cc3)cc2c1

SMILES: C[Si]1(C)C2=CC(=[N+]3CCC3)C=CC2=C(c2cc(C(=O)NCCCCCCn3cc(CCCCN4CCC(c5ccc(-c6cc(C(=O)O)cc7cc(-c8ccc(C(F)(F)F)cc8)ccc67)cc5)CC4)nn3)ccc2C(=O)[O-])c2ccc(N3CCC3)cc21
IC50 (P2Y purinoceptor 14 [13]): 25.9 µM
Ki (P2Y purinoceptor 14 [2]): 9240 nM
Activity [14]: inactive

half-life at 1 µM [15]: 1.5 min
half-life at 1 µM [16]: > 720 min
SMILES: O=C(O)c1cc(-c2ccc(C3CCNCC3)cc2)c2ccc(-c3ccc(C(F)(F)F)cc3)cc2c1 [PPTN]
Activity (Mus musculus [17]): Active

SMILES: O=C(O)c1cc(-c2ccc(C3=CC4(CNC4)C3)cc2)c2ccc(-c3ccc(C(F)(F)F)cc3)cc2c1
Ki (P2Y purinoceptor 14 [2]): 5.63 nM
logD at 20 h [3]: 1.9
IC50 (P2Y purinoceptor 14 [4]): 15.9 nM
Ratio IC50 [5]: 1.64
Ki [7]: 2200 nM
Ki [8]: 6.7 µM
Ki [18]: 5 µM
Ki (Histamine H1 receptor): 5.6 µM
Ki [9]: 6.8 µM
Ki [19]: 7.3 µM

SMILES: O=C(O)c1cc(-c2ccc(C3(O)C[C@H]4CNC[C@@H]4C3)cc2)c2ccc(-c3ccc(C(F)(F)F)cc3)cc2c1 (racemic)
Ki (P2Y purinoceptor 14 [2]): 5.51 nM
logD at 20 h [3]: 1.1
IC50 (P2Y purinoceptor 14 [4]): 6.78 nM
Ratio IC50 [5]: 0.715
Ki [8]: 5.4 µM
Ki [19]: 6.4 µM
Ki [20]: 5.7 µM
Activity (Mus musculus [21]): Active
Activity (Mus musculus [10]): Active
Activity (Mus musculus [11]): Active

From ChEMBL document CHEMBL5331128, “Alicyclic Ring Size Variation of 4-Phenyl-2-naphthoic Acid Derivatives as P2Y14 Receptor Antagonists” (J Med Chem, 2023)
